Laboratory results published in PMC11338093 (ESMO Open, 2024).

How the values were obtained:
[1] = test system: adults with refractory solid tumors or lymphoma; conditions: monotherapy phase I trial; cited from earlier work
[2] = test system: IFN-γ, IL-12/IL-23p40, IL-5, and IL-6; assay: Combination trial: plasma cytokines; type: in vivo, human; conditions: 4 and 24 h after APG-1387 dosing, 16 subjects
Procedure, shortened: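 Combination regimen: toripalimab 240 mg i.v. Q3W with the test compound i.v. weekly on D1/8 or D1/8/15. Plasma was collected on C1D1 pre-dose, at 4 and 24 h after the first test compound dose, and on C2D1 and C3D1 before toripalimab. Cytokines were measured by Meso Scale Discovery assay. Post-dose IFN-γ, IL-12, IL-5 and IL-6 were normalised to each subject's baseline.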

[3] = test system: subjects with advanced solid tumors; assay: APG-1387 monotherapy phase I trial: safety; type: in vivo, human
Procedure, shortened: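 3+3 escalation of 0.3, 0.6, 4.0, 7.0, 12, 20, 30 and 45 mg, given as 30-min i.v. infusion on D1/8/15 with a 1-week rest per 28-day cycle. Safety was monitored by vitals, examination, haematology, biochemistry, thyroid, coagulation and ECG. AEs were graded by CTCAE 4.0 from consent to 90 days after last dose. DLTs were predefined drug-related grade ≥3–4 toxicities in cycle 1. MTD was the level below that with DLTs in ≥2 of 6 subjects.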

[4] = test system: advanced solid tumors; assay: APG-1387 monotherapy phase I trial: antitumor activity; type: in vivo, human
[5] = test system: NK cell (CD3, −CD16+, and CD56+) populations; assay: Combination trial: peripheral blood lymphocyte subsets by flow cytometry; type: in vivo, human
Procedure, shortened: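 Combination regimen: toripalimab 240 mg i.v. Q3W plus test compound i.v., either 20–30 mg on D1/8 (3+3 stage) or 45 mg on D1/8/15 (second stage). Peripheral blood (3 ml) was drawn on C1D1, C2D1, C3D1 and at end of treatment. Lymphocyte subsets were analysed by flow cytometry. Post-dose cell proportions were divided by each subject's baseline.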

[6] = APG-1387 monotherapy phase I trial: plasma pharmacokinetics; type: in vivo, human
[7] = test system: patients with advanced solid tumors; conditions: cited from earlier work
[8] = 28 participants, 30- and 45-mg groups

CC[C@H](NC(=O)[C@H](C)NC)C(=O)N1C[C@@H](O)C[C@H]1Cc1c(-c2[nH]c3cc(F)ccc3c2C[C@@H]2C[C@H](O)CN2C(=O)[C@H](CC)NC(=O)[C@H](C)NC)[nH]c2cc(F)ccc12 [birinapant]
CR or PR [1]: no participant had a CR or PR | Subjects with best response of SD [1]: 28%

CN[C@@H](C)C(=O)N[C@H]1CN(S(=O)(=O)c2cccc(S(=O)(=O)N3CC[C@H]4CC[C@@H](C(=O)NC(c5ccccc5)c5ccccc5)N4C(=O)[C@@H](NC(=O)[C@H](C)NC)C3)c2)CC[C@H]2CC[C@@H](C(=O)NC(c3ccccc3)c3ccccc3)N2C1=O [APG-1387]
Plasma levels of IFN-γ, IL-12/IL-23p40, IL-5, and IL-6 [2]: significantly increased | Dose-limiting toxicities (DLT) ([3]; 0.3-45 mg i.v. D1/8/15 of 28-day cycle, 28 subjects): no DLT occurred | Subjects with TRAEs ([3]; 28 participants): 21.4% | TRAE pruritus ([3]; 28 participants, 20-mg group): 3.6% | TRAE elevated ALT [3, 8]: 7.1% | TRAE elevated AST [3, 8]: 7.1% | TRAE asthenia ([3]; 28 participants, 45-mg group): 3.6% | TRAE facial-nerve disorder ([3]; 28 participants, all in 45-mg group): 10.7% | Participants with grade ≥3 TRAE (ALT elevation) ([3]; 28 subjects): 3.6% | Any TRAE, All grade ([3]; all doses, n = 28): 6 (21·4) n (%) | Any TRAE, Grade ≥3 ([3]; all doses, n = 28): 1 (3·6) n (%) | TRAE Alanine aminotransferase elevation, All grade ([3]; all doses, n = 28): 2 (7·1) n (%) | TRAE Alanine aminotransferase elevation, Grade ≥3 ([3]; all doses, n = 28): 1 (3·6) n (%) | TRAE Amylase elevation, All grade ([3]; all doses, n = 28): 0 (0) n (%) | TRAE Amylase elevation, Grade ≥3 ([3]; all doses, n = 28): 0 (0) n (%) | TRAE Aspartate aminotransferase elevation, All grade ([3]; all doses, n = 28): 2 (7·1) n (%) | TRAE Aspartate aminotransferase elevation, Grade ≥3 ([3]; all doses, n = 28): 0 (0) n (%) | TRAE Asthenia, All grade ([3]; all doses, n = 28): 1 (3·6) n (%) | TRAE Asthenia, Grade ≥3 ([3]; all doses, n = 28): 0 (0) n (%) | TRAE Blood creatinine elevation, All grade ([3]; all doses, n = 28): 0 (0) n (%) | TRAE Blood creatinine elevation, Grade ≥3 ([3]; all doses, n = 28): 0 (0) n (%) | TRAE Decreased appetite, All grade ([3]; all doses, n = 28): 0 (0) n (%) | TRAE Decreased appetite, Grade ≥3 ([3]; all doses, n = 28): 0 (0) n (%) | TRAE Facial-nerve disorder, All grade ([3]; all doses, n = 28): 3 (10·7) n (%) | TRAE Facial-nerve disorder, Grade ≥3 ([3]; all doses, n = 28): 0 (0) n (%) | TRAE Headache, All grade ([3]; all doses, n = 28): 0 (0) n (%) | TRAE Headache, Grade ≥3 ([3]; all doses, n = 28): 0 (0) n (%) | TRAE Hypoesthesia, All grade ([3]; all doses, n = 28): 0 (0) n (%) | TRAE Hypoesthesia, Grade ≥3 ([3]; all doses, n = 28): 0 (0) n (%) | TRAE Hypogeusia, All grade ([3]; all doses, n = 28): 0 (0) n (%) | TRAE Hypogeusia, Grade ≥3 ([3]; all doses, n = 28): 0 (0) n (%) | TRAE Hypothyroidism, All grade ([3]; all doses, n = 28): 0 (0) n (%) | TRAE Hypothyroidism, Grade ≥3 ([3]; all doses, n = 28): 0 (0) n (%) | TRAE Immune-mediated pancreatitis, All grade ([3]; all doses, n = 28): 0 (0) n (%) | TRAE Immune-mediated pancreatitis, Grade ≥3 ([3]; all doses, n = 28): 0 (0) n (%) | TRAE Infusion site reaction, All grade ([3]; all doses, n = 28): 0 (0) n (%) | TRAE Infusion site reaction, Grade ≥3 ([3]; all doses, n = 28): 0 (0) n (%) | TRAE Leukopenia, All grade ([3]; all doses, n = 28): 0 (0) n (%) | TRAE Leukopenia, Grade ≥3 ([3]; all doses, n = 28): 0 (0) n (%) | TRAE Lipase elevation, All grade ([3]; all doses, n = 28): 0 (0) n (%) | TRAE Lipase elevation, Grade ≥3 ([3]; all doses, n = 28): 0 (0) n (%) | TRAE Platelet count decrease, All grade ([3]; all doses, n = 28): 0 (0) n (%) | TRAE Platelet count decrease, Grade ≥3 ([3]; all doses, n = 28): 0 (0) n (%) | TRAE Pruritus, All grade ([3]; all doses, n = 28): 1 (3·6) n (%) | TRAE Pruritus, Grade ≥3 ([3]; all doses, n = 28): 0 (0) n (%) | TRAE Rash, All grade ([3]; all doses, n = 28): 0 (0) n (%) | TRAE Rash, Grade ≥3 ([3]; all doses, n = 28): 0 (0) n (%) | Maximum tolerated dose (MTD) ([3]; doses up to 45 mg): not reached | Subjects with treatment-emergent adverse events ([3]; safety population, 28 participants): 89.3% | Disease control rate (DCR) ([4]; 23 participants): 21.7% | Best overall response: Complete response ([4]; n 23): 0 (0) n (%) | Best overall response: Partial response ([4]; n 23): 0 (0) n (%) | Best overall response: Progressive disease ([4]; n 23): 18 (78·3) n (%) | Best overall response: Stable disease ([4]; n 23): 5 (21·7) n (%) | Disease control rate ([4]; n 23): 5 (21·7) n (%) | Objective response rate ([4]; n 23): 0 (0) n (%) | Duration of SD with tumor reduction ([4]; one individual with CRC, 20-mg group): 16 weeks | NK cell populations in peripheral blood ([5]; 45-mg dose of APG-1387, combination trial): increased | NK cell populations in peripheral blood ([5]; low doses of APG-1387, combination trial): did not change significantly | Increase of Cmax and AUC0-t with dose ([6]; 0.3-45 mg): approximately dose-proportional | Accumulation after multiple dosing ([6]; QW dosing schedule): No significant accumulation | Mean rate of clearance ([6]; range across doses): 15.9 to 60.7 L/h | Mean steady-state volume of distribution (Vss) ([6]; range across doses): 10.1 to 60.1 L | Mean terminal half-life ([6]; range across doses): 44.5 to 672 min | Median time to maximum plasma concentration (Cmax) ([6]; range across doses, QW i.v. infusion 30 min): 0.25 to 0.50 h

CN[C@@H](C)C(=O)N[C@H](C(=O)N1CCC[C@H]1c1nc(C(=O)c2ccc(F)cc2)cs1)C1CCCCC1 [LCL161]
Cytokine release syndrome (CRS) ([7]; high doses of 1800, 2100, and 3000 mg): grade 3-4 cytokine release syndrome | CR or PR ([7]; monotherapy phase I trial): no participant had a CR or PR | Subjects with best response of SD ([7]; monotherapy phase I trial): 19%
